Calls of active or inactive are those of the source. The calls are words filed in the database; no cut-off is given here.

Assay [1] has as its target T1, Polyunsaturated fatty acid lipoxygenase ALOX15 (Homo sapiens) (UniProt P16050).
T1 sequence (whole entry): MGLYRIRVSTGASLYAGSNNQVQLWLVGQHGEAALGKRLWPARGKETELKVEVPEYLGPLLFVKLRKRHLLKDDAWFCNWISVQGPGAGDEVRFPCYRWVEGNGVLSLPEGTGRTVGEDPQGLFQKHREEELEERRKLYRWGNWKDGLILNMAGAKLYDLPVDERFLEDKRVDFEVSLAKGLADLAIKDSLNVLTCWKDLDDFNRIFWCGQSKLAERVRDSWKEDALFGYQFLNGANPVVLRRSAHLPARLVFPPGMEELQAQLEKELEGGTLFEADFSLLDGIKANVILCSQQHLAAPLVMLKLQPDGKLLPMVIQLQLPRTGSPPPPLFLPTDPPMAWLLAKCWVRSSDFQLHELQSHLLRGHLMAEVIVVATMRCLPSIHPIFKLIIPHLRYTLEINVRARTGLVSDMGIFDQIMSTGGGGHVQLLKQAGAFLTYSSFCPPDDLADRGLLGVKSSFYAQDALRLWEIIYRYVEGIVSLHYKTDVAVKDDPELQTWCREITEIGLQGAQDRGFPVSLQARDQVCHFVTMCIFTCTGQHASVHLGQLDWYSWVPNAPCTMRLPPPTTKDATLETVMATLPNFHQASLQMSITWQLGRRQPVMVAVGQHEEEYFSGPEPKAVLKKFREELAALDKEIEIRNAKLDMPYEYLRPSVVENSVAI
In words: Inhibition of 15-lipoxygenase in A23187-stimulated human PMNL assessed as reduction of 15(S)-H(P)ETE formation up to 10 uM preincubated 15 mins by RP-HPLC analysis in presence of exogenous arachidonic acid. In outline: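 Freshly isolated human PMNL (5 × 10⁶/ml PGC buffer: PBS pH 7.4, 1 mg/ml glucose, 1 mM CaCl₂) preincubated with compound 15 min at 37 °C. Stimulated with 2.5 µM A23187 plus exogenous AA for 10 min at 37 °C. Stopped with methanol, PGB₁ added as internal standard, lipoxygenase products analysed by HPLC. Mean of n = 3–5.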

For assay [2], the target named is T2, Prostaglandin G/H synthase 1 (Ovis aries) (UniProt P05979).
T2 sequence (whole entry): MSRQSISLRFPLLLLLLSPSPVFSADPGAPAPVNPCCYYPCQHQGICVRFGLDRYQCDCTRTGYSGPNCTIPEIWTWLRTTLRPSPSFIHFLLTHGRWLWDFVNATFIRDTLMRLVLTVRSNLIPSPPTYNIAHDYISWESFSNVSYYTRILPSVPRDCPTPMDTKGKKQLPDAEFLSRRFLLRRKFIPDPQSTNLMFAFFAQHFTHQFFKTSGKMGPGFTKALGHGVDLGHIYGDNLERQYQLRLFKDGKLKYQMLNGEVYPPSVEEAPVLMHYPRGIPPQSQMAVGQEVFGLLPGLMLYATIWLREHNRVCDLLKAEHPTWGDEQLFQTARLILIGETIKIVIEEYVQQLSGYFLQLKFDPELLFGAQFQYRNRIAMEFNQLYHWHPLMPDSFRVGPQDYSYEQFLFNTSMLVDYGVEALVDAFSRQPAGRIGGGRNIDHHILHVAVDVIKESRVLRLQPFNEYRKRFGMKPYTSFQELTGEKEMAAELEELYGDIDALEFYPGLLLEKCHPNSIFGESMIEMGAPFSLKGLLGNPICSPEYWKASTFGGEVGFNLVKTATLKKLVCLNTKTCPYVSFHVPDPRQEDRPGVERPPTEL
In words: Inhibition of ovine COX1 assessed as residual activity at 10 uM after 5 mins. In outline:
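Ovine COX-1 (50 units) or human recombinant COX-2 (20 units) in 1 ml 100 mM Tris pH 8 with 5 mM glutathione, 5 µM haemoglobin and 100 µM EDTA. Preincubated with 10 µM compound 5 min at 4 °C, warmed 60 s at 37 °C. Started with AA (5 µM for COX-1, 2 µM for COX-2), run 5 min at 37 °C. 12-HHT extracted and analysed by HPLC. n = 3.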

Assay [3] deals with T3, Polyunsaturated fatty acid 5-lipoxygenase (Homo sapiens, UniProt P09917).
T3 sequence (P09917 whole entry): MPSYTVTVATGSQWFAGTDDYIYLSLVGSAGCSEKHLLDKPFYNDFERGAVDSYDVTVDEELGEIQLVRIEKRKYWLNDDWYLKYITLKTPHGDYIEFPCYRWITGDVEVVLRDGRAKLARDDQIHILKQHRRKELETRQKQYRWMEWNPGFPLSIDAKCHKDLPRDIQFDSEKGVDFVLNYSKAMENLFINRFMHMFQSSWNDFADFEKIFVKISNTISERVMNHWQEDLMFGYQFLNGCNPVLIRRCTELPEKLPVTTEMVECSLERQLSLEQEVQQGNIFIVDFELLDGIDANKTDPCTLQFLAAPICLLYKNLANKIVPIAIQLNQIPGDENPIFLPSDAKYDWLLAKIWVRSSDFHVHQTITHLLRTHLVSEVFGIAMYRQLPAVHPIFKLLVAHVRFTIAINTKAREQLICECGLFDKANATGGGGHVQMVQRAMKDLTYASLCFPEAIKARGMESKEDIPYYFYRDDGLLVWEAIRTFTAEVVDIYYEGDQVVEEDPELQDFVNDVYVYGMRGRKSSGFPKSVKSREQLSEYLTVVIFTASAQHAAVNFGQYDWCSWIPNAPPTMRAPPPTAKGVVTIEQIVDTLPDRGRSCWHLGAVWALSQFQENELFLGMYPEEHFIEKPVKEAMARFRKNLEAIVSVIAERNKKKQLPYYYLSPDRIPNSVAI
In words: Inhibition of human recombinant 5-lipoxygenase expressed in Escherichia coli BL21 assessed as enzyme product formation using arachidonic acid as substrate after 10 mins by RP-HPLC analysis. In outline: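 Human 5-LO expressed in E. coli BL21 (pT3-5LO), affinity-purified and used at once. 0.5 µg enzyme in 1 ml PBS/EDTA with 1 mM ATP preincubated with compound 5–10 min at 4 °C, then warmed 30 s at 37 °C. Reaction started with 2 mM CaCl₂ and AA (routinely 20 µM), with or without 1 µM 13(S)-HpODE. Run 10 min at 37 °C, stopped with ice-cold methanol, products analysed by HPLC. Washout: 10-fold dilution (10 to 1 µM).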

For the compound `CCCCC(Sc1ccc(OCCCOc2ccc(-c3ccccc3)cc2)cc1)C(=O)O` (stereo not drawn), in assay [1], the inhibition result was “inactive”. In assay [2], the Activity stood at 79.2%. In addition, the IC50 in assay [3] came out at 3.5 µM.
